ChEMBL document CHEMBL1158369, “Hansch analysis of substituted benzoic acid benzylidene/furan-2-yl-methylene hydrazides as antimicrobial agents” (Eur J Med Chem, 2009)

What was measured:
Candida albicans = assay: Antifungal activity against Candida albicans after 48 hrs by tube dilution method; assay type: functional
Procedure, shortened: (§1)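 Twofold serial dilutions of test and standard compounds in Sabouraud dextrose broth (I.P.); C. albicans incubated 37 °C for 48 h, A. niger 25 °C for 7 d. Growth read visually; MIC is lowest concentration without visible growth.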

Staphylococcus aureus = assay: Antibacterial activity against Staphylococcus aureus after 24 hrs by tube dilution method; assay type: functional
Procedure, shortened: (§2)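 Twofold serial dilutions of test and standard compounds in double strength nutrient broth (I.P.); tubes incubated at 37 °C for 24 h. Growth judged visually; MIC taken as lowest concentration with no visible turbidity.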

Escherichia coli = assay: Antibacterial activity against Escherichia coli after 24 hrs by tube dilution method; assay type: functional; procedure, shortened: as §2
Bacillus subtilis = assay: Antibacterial activity against Bacillus subtilis after 24 hrs by tube dilution method; assay type: functional; procedure, shortened: as §2
[1] = Lipophilicity, log P of the compound; assay type: physicochemical; details: octanol/water
Aspergillus niger = assay: Antifungal activity against Aspergillus niger after 7 days by tube dilution method; assay type: functional; procedure, shortened: as §1

Row | SMILES | -logMIC (Candida albicans) | -logMIC (Staphylococcus aureus) | -logMIC (Escherichia coli) | -logMIC (Bacillus subtilis) | logP [1] | -logMIC (Aspergillus niger)
1 | COc1ccc(C(=O)N/N=C/c2cccc([N+](=O)[O-])c2)cc1OC | 1.66 | 2.05 | 2.63 | 2.33 | 2.87 | 1.72
2 | COc1ccc(/C=N/NC(=O)c2ccc(OC)c(OC)c2)cc1 | 1.68 | 2.17 | 2.58 | 2.58 | 3.39 | 1.68
3 | COc1ccc(/C=N/NC(=O)c2ccc(N)cc2)cc1 | 1.63 | 1.63 | 2.54 | 2.24 | 2.39 | 1.8
4 | COc1ccc(/C=N/NC(=O)c2ccc([N+](=O)[O-])cc2)cc1 | 1.62 | 1.68 | 2.56 | 2.25 | 3.13 | 1.98
5 | Cc1ccc(C(=O)N/N=C/c2ccco2)cc1 |  |  |  |  | 2.84 | 
6 | COc1ccc(/C=N/NC(=O)c2cc([N+](=O)[O-])cc([N+](=O)[O-])c2)cc1OC | 1.78 | 2.38 | 2.68 | 2.51 | 2.83 | 2.08
7 | COc1ccc(/C=N/NC(=O)c2ccc(Cl)cc2)cc1OC | 1.71 | 2.61 | 2.61 | 2.61 | 3.44 | 2.01
8 | Cc1ccc(C(=O)N/N=C/c2cccc([N+](=O)[O-])c2)cc1 | 1.59 | 2.14 | 2.47 | 2.4 | 3.85 | 1.85
9 | O=C(N/N=C/c1cccc([N+](=O)[O-])c1)c1ccc([N+](=O)[O-])cc1 | 1.7 | 1.99 | 2.61 | 2.09 | 3.33 | 1.7
10 | COc1ccc(/C=N/NC(=O)c2ccc(C)cc2)cc1 | 1.63 | 2.24 | 2.54 | 2.32 | 3.64 | 1.88
11 | COc1ccc(/C=N/NC(=O)c2ccc(N)cc2)cc1OC | 1.68 | 1.94 | 2.49 | 2.29 | 2.14 | 1.9
12 | O=C(N/N=C/c1cccc([N+](=O)[O-])c1)c1cc([N+](=O)[O-])ccc1Cl | 1.75 | 2.65 | 2.65 | 2.65 | 3.85 | 1.59
13 | O=C(N/N=C/c1cccc([N+](=O)[O-])c1)c1cccc([N+](=O)[O-])c1 | 1.7 | 1.99 | 2.61 | 2.3 | 3.33 | 1.7
